Results from ChEMBL document CHEMBL3632503, “Antiproliferative and antiplasmodial compounds from selected Streptomyces species” (Bioorg Med Chem Lett, 2015).
pIC50: −log10 of the molar value.

Tests used:
A2780 = test: Antiproliferative activity against human A2780 cells after […] by Alamar Blue assay; format: functional, cell-based
A2058 [1] = test: Antiproliferative activity against human A2058 cells after 96 hrs by CellTitre-Glo luminescent assay; format: functional, cell-based; conditions: A2058, 96 h
[2] = Antiproliferative activity against human H522-T1 cells after 96 hrs by CellTitre-Glo luminescent assay; format: functional, cell-based; conditions: H522-T1, 96 h
A2058 [3] = test: Selectivity ratio of IC50 for human A2780 cells to IC50 for human A2058 cells; format: functional
Plasmodium falciparum = test: Antiplasmodial activity against Plasmodium falciparum Dd2 assessed as growth inhibition after 72 hrs by SYBR Green I dye based assay; format: functional, organism-based; conditions: Dd2, 72 h
Outline: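 Ring-stage parasite cultures at 1% hematocrit and 1% parasitemia, grown 72 h at 37 °C with increasing drug concentrations under 5.05% CO2/4.93% O2/90.2% N2. Viability read by DNA quantitation with SYBR Green I in lysis buffer (0.4 µL dye per mL lysis buffer). IC50 from nonlinear regression curve fitting.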

SMILES	pIC50 (A2780)	pIC50 (A2058 [1])	pIC50 [2]	Ratio IC50 (A2058 [3])	pIC50 (Plasmodium falciparum)
CC[C@H]1C[C@@H]2CC[C@@H](O2)[C@@H](C)C(=O)O[C@H](C)C[C@H]2CC[C@H](O2)[C@H](C)C(=O)O[C@@H](CC)C[C@@H]2CC[C@@H](O2)[C@@H](C)C(=O)O[C@H](C)C[C@H]2CC[C@H](O2)[C@H](C)C(=O)O1 [DINACTIN]	6.59	7.70	8.00	13	–
C[C@@H]1C[C@H]2CC[C@H](O2)[C@H](C)C(=O)O[C@@H](C)C[C@@H]2CC[C@@H](O2)[C@@H](C)C(=O)O[C@H](C)C[C@H]2CC[C@@H](O2)[C@H](C)C(=O)O[C@@H](C)C[C@@H]2CC[C@@H](O2)[C@@H](C)C(=O)O1 [NONACTIN]	6.80	6.59	6.72	–	–
Cn1c(=O)/c(=C/c2ccccc2)[nH]c(=O)/c1=C/c1ccccc1	–	–	–	–	5.18
C=C1NC(=O)[C@H]([C@H](C)OC)N(C)C1=O	–	–	–	–	4.30
CC[C@H]1C[C@@H]2CC[C@@H](O2)[C@@H](C)C(=O)O[C@H](C)C[C@H]2CC[C@H](O2)[C@H](C)C(=O)O[C@@H](C)C[C@@H]2CC[C@@H](O2)[C@@H](C)C(=O)O[C@H](C)C[C@H]2CC[C@H](O2)[C@H](C)C(=O)O1 [MONACTIN]	6.89	7.70	8.00	6.5	–
